From PubChem BioAssay
CHRM1 PAM = positive allosteric modulators of human M1 muscarinic receptor. CHO-K1 hM1, Fluo-8 calcium fluorescence, ACh EC20; 0% = ACh EC20, 100% = maximal ACh. activation, % at 3 µM. P11229. 360,000 compounds, 0.088% hits; in the data active = activation above about 19%, passing the limit was not always enough
Target sequence (P11229 whole entry, looked up): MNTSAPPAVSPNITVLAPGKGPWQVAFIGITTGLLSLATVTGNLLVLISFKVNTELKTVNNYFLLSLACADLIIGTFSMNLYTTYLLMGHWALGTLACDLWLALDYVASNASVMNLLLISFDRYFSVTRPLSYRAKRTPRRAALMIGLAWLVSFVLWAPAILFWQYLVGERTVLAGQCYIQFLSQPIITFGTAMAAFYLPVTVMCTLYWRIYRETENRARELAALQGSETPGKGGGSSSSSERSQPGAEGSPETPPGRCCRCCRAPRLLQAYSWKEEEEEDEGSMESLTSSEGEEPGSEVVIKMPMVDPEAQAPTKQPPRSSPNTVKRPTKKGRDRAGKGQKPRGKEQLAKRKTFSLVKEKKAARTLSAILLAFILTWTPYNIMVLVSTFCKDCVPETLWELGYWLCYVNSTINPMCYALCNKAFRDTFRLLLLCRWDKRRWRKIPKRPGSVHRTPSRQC
M1 ag = human M1 muscarinic receptor agonism; P11229; CHO-K1 hM1, Fluo-8 calcium fluorescence, agonist mode; 0% DMSO, 100% acetylcholine EC100; activation, % at 3 µM; 360,000 compounds, 0.33% hits;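 active = activation above the run's mean compound activation plus 3 SD, cut at about 16% in these data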;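 also: peak over basal fluorescence ratio within a 140 s kinetic read after compound addition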
CHRM1 antagonist = blocks human M1 muscarinic receptor; inhibition, % at 3 µM; 360,000 compounds, 1.3% hits; AID 588852; CHO-K1 hM1, Fluo-8 calcium fluorescence, ACh EC80 antagonist; P11229;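 active = percent inhibition above its own plate's cutoff, namely the mean of that plate's compound wells plus 3 SD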;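 also: peak over basal fluorescence ratio during 140 s after agonist addition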
TAAR1 antag = antagonists of human TAAR1 | AID 624466 | CHO RD-HGA16 TAAR1, Fluo-8 calcium fluorescence, antagonist | 360,000 compounds, 1.5% hits | Q96RJ0 | inhibition, % at 3 µM;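 active = inhibition above a per-plate cutoff, the mean inhibition of test compounds on that plate plus 3 SD, cut at about 49% in these data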
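Assay system: CHO-derived RD-HGA16 cells stably expressing human TAAR1 plus Gα16. Timing: 140 s kinetic read after compound, 140 s after agonist. Technique: kinetic Fluo-8 calcium fluorescence measurement. Measure: % inhibition of agonist calcium response.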
TAAR1 ag = human TAAR1 agonism; activation, % at 3 µM; AID 624467; Q96RJ0; CHO RD-HGA16 TAAR1, Fluo-8 calcium fluorescence; vehicle wells 0%, saturating PEA agonist 100%; 360,000 compounds, 0.99% hits;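 active = activation above the mean activation of all test compounds in the run plus 3 SD, cut at about 38% in these data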
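Benchmarks: low control DMSO, high control PEA (EC100); System: CHO RD-HGA16 cells carrying human TAAR1 plus Gα16; Detection: Fluo-8 fluorescence, 5 s baseline then 140 s kinetic read; Schedule: 17-24 h plating, Fluo-8 75 min 37 °C, 30 min RT; Read-out basis: % activation from peak over basal fluorescence ratio, DMSO-to-PEA scaled.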
nonsel antag count = counter-screen for TAAR1 antagonists: nonselective antagonists; shares compounds with TAAR1 antag; counterscreen cell line, calcium fluorescence, antagonist mode; inhibition, % at 3 µM; 2,400 compounds, 77% hits; in the data active = inhibition above about 22%;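 also: CHO-Ga16 host cells stimulated with ATP at an EC80 level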
TAAR1 antag conf = human TAAR1 antagonism, confirmed; inhibition, % at 3 µM; 2,400 compounds, 40% hits; TAAR1-expressing cells, fluorescence antagonist read-out; shares compounds with TAAR1 antag; in the data active = inhibition above about 49%;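 also: CHO-Ga16 host cells challenged with agonist PEA near its EC80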
Ga16 nonsel ag = nonselective Ga16 agonism, counter-screen. activation, % at 3 µM. Ga16-expressing cells, calcium fluorescence, agonist counterscreen. 2,400 compounds, 18% hits. shares compounds with TAAR1 antag; in the data active = activation above about 12%
TAAR1 ag count = activates human TAAR1 in antagonist counter-screen | hTAAR1 cell line, fluorescence activation, agonist mode | 2,400 compounds, 2% hits | AID 651955 | shares compounds with TAAR1 antag | activation, % at 3 µM; in the data active = activation above about 37%;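 also: CHO cells stably expressing TAAR1 with calcium dye readout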
Each line names hits and unclear results; the compound was inactive in the other large screens (follow-up assays come after a bar, where shown). Most compounds without a hit are left out; they make up all but 3.4% or so of the library.

COc1cccc(C(=O)Nc2cccc(NC(=O)c3ccccc3Cl)c2)c1	TAAR1 antag 68 | nonsel antag count inactive | TAAR1 antag conf inactive | Ga16 nonsel ag inactive | TAAR1 ag count inactive
CCOC(=O)C1(Cc2ccccc2C)CCCN(C(=O)c2ccc3nccnc3c2)C1 (stereo unspecified)	TAAR1 antag 67 | nonsel antag count 24 | TAAR1 antag conf 49 | Ga16 nonsel ag inactive | TAAR1 ag count inactive
CC(=O)Nc1ccc2c(COC(=O)CC3Sc4ccccc4NC3=O)cc(=O)oc2c1 (stereo unspecified)	none
COC(=O)C1=C(C)N(C)C(=NCc2ccccc2C(F)(F)F)NC1c1cccc(F)c1 (stereo unspecified)	none (no result: CHRM1 PAM, M1 ag, CHRM1 antagonist)
COc1ccc(C2CC(=O)C(c3ccccc3)=CN2Cc2ccccc2)cc1 (stereo unspecified)	TAAR1 antag 58 (no result: CHRM1 PAM, M1 ag, CHRM1 antagonist) | nonsel antag count 28 | TAAR1 antag conf inactive | Ga16 nonsel ag inactive | TAAR1 ag count inactive
Cc1ccccc1CSCCC(=O)NCCC1=CCCCC1	TAAR1 antag 52.9 | nonsel antag count inactive | TAAR1 antag conf inactive | Ga16 nonsel ag inactive | TAAR1 ag count inactive
O=C(N/N=C/c1ccncc1)c1cc2ccccc2o1	none
Cc1ccc2nc(-c3ccc(CN4CCC(c5nc6ccccc6[nH]5)CC4)cc3)c(-c3ccccc3)nc2c1	TAAR1 antag 73 (no result: CHRM1 PAM, M1 ag, CHRM1 antagonist) | nonsel antag count 46 | TAAR1 antag conf 60 | Ga16 nonsel ag 15 | TAAR1 ag count inactive
O=C(CN(c1ccccc1)S(=O)(=O)c1ccccc1)NCCSc1nc2ccccc2s1	TAAR1 antag 71 | nonsel antag count 36 | TAAR1 antag conf 62 | Ga16 nonsel ag inactive | TAAR1 ag count inactive
C#CC[N+]1(CC#Cc2ccccc2)CCCCC1	none
CN(Cc1ccc(Cl)cc1)C(=O)c1[nH]c(C(F)(F)F)nc1-c1ccccc1	none
Cc1onc(-c2ccccc2)c1C(=O)N1CCN(C(=O)C(=O)c2cccc(C(F)(F)F)c2)CC1	none (no result: CHRM1 PAM, M1 ag, CHRM1 antagonist)
COc1ccc(CNC(=O)C(c2cccs2)N(Cc2ccco2)C(=O)Cc2cccs2)cc1 (stereo unspecified)	TAAR1 antag 67 | nonsel antag count 30 | TAAR1 antag conf inactive | Ga16 nonsel ag inactive | TAAR1 ag count inactive
O=C(Cc1c[nH]c2ccccc12)Nc1ccc(Nc2cccnc2)c(-c2ccc(F)c(F)c2)c1	TAAR1 antag 87 (no result: CHRM1 PAM, M1 ag, CHRM1 antagonist) | nonsel antag count 42 | TAAR1 antag conf 65 | Ga16 nonsel ag 14 | TAAR1 ag count inactive
O=C(CC1CCCC1)N[C@H](C(=O)N1CCC[C@H]1C(=O)NCc1ccccc1)c1ccccc1	none (no result: CHRM1 PAM, M1 ag, CHRM1 antagonist)
COCCN1C(=O)COc2ccccc2C1C(=O)Nc1ccc2c(c1)OCCO2 (stereo unspecified)	none (no result: CHRM1 PAM, M1 ag, CHRM1 antagonist)
COc1ccccc1CCn1cnc(-c2ccc(F)cc2)c1CC(C)C	TAAR1 antag 62.6 (no result: CHRM1 PAM, M1 ag, CHRM1 antagonist) | nonsel antag count 29.1 | TAAR1 antag conf 62.1 | Ga16 nonsel ag inactive | TAAR1 ag count 66.4
O=[N+]([O-])c1ccc(NC2CCN(Cc3ccccc3)CC2)c([N+](=O)[O-])c1	none
CCOc1ccc2ncc(S(=O)(=O)c3ccccc3)c(N3CCC4(CC3)OCCO4)c2c1	TAAR1 antag 49 (no result: CHRM1 PAM, M1 ag, CHRM1 antagonist) | nonsel antag count inactive | TAAR1 antag conf inactive | Ga16 nonsel ag inactive | TAAR1 ag count inactive
CC(=O)c1c(COC(=O)c2cccc(C)c2)nc2ccccc2[n+]1[O-]	TAAR1 antag 50 | nonsel antag count 28 | TAAR1 antag conf inactive | Ga16 nonsel ag inactive | TAAR1 ag count inactive
O=C1/C(=C/c2cccs2)Cc2ccccc21	none
O=C(N[C@H](C(=O)N1CCC[C@H]1C(=O)NCc1ccccc1)C1CCCCC1)c1ccc(Cl)c(Cl)c1	none (no result: CHRM1 PAM, M1 ag, CHRM1 antagonist)
COC(=O)c1cccc(Nc2nc(-c3cccnc3)nc3ccccc23)c1	TAAR1 antag 67 | nonsel antag count 27 | TAAR1 antag conf inactive | Ga16 nonsel ag inactive | TAAR1 ag count inactive
O=C(Nc1ccc(Cl)c(S(=O)(=O)N2CCOCC2)c1)c1ccc(Cl)nc1	TAAR1 antag 67 | nonsel antag count 32 | TAAR1 antag conf 52 | Ga16 nonsel ag 12 | TAAR1 ag count inactive
O=C(Nc1ccc(Cl)c(S(=O)(=O)N2CCOCC2)c1)c1cc(-c2ccccn2)nc2ccccc12	TAAR1 antag 63 | nonsel antag count 43 | TAAR1 antag conf 57 | Ga16 nonsel ag 14 | TAAR1 ag count inactive
O=C(/C=C1\C(=O)Nc2ccccc21)/C=C1\C(=O)Nc2ccccc21	TAAR1 antag 60 | nonsel antag count 35 | TAAR1 antag conf inactive | Ga16 nonsel ag inactive | TAAR1 ag count inactive
CCCc1cc(=O)oc2cc(OCC(=O)NCCc3c[nH]c4ccc(OC)cc34)ccc12	TAAR1 antag 60 | nonsel antag count 30 | TAAR1 antag conf inactive | Ga16 nonsel ag inactive | TAAR1 ag count inactive
COC(=O)C1=C(C)N(C)C(=NCc2cccc(C(F)(F)F)c2)NC1c1ccc(F)cc1 (stereo unspecified)	none (no result: CHRM1 PAM, M1 ag, CHRM1 antagonist)
Cc1ccc(N(CC(=O)NCCSc2nc3ccccc3s2)S(=O)(=O)c2ccccc2)c(C)c1	none
Cc1cccc(NC(=O)CSc2nc3c([nH]c4ccccc43)c(=O)n2C)c1	none
COc1cccc(NC(=O)CN(C)C(=O)c2cc(-c3ccccc3)nc3ccccc23)c1	TAAR1 antag 70 | nonsel antag count 34 | TAAR1 antag conf 51 | Ga16 nonsel ag inactive | TAAR1 ag count inactive
O=C(Nc1ccn(CCCNCC2CCCCC2)c(=O)n1)OCc1ccccc1	none
COc1ccc(CN2C(=O)CN(S(C)(=O)=O)CC2(C)C(=O)NC(C)C)cc1 (stereo unspecified)	none (no result: CHRM1 PAM, M1 ag, CHRM1 antagonist)
COc1ccc(-c2cc(C(=O)N(C)CC(=O)Nc3cccc(F)c3)c3ccccc3n2)cc1OC	CHRM1 antagonist 37, TAAR1 antag 76 | nonsel antag count 44 | TAAR1 antag conf 61 | Ga16 nonsel ag inactive | TAAR1 ag count inactive
Cc1cc(NCCc2ccc(Cl)cc2)n2ncnc2n1	none
COC(=O)c1cccc(NC(=O)c2ccc(S(=O)(=O)N(C)c3ccccc3OC)cc2)c1	TAAR1 antag 70.1 | nonsel antag count 32.2 | TAAR1 antag conf inactive | Ga16 nonsel ag inactive | TAAR1 ag count inactive
COc1ccccc1Cc1c(-c2ccccc2)nc2ccc(C)cn12	none (no result: CHRM1 PAM, M1 ag, CHRM1 antagonist)
NC(Cc1ccc(C(F)(F)F)cc1)c1csc(NC(=O)Nc2ccccc2Cc2ccccc2)n1 (stereo unspecified)	none
